# Measurements collected from several papers.
# Each line is one published result; the experiments were not run side by side.
# MC1R: Melanocyte-stimulating hormone receptor (MC1R, Homo sapiens, UniProt Q01726)
# TAOK1: Serine/threonine-protein kinase TAO1 (TAOK1, Homo sapiens, UniProt Q7L7X3)
target,test,conditions,endpoint,value,SMILES
"SRSF protein kinase 3 (SRPK3, Homo sapiens, UniProt Q9UPE1)","cell-free assay, competition with immobilised ligand",25 µM,remaining binding,9.7%,N#Cc1ccc(NC(=O)Nc2ccccc2)cc1
"Protein kinase C delta type (PRKCD, Homo sapiens, UniProt Q05655)",binding,0.1 µM,remaining binding,100%,C1=C/COCc2cc(ccc2OCCN2CCCC2)Nc2nccc(n2)-c2cccc(c2)COC/1
"Ribosomal protein S6 kinase alpha-2 (RPS6KA2, Homo sapiens, UniProt Q15349)","enzyme activity, inhibitor",0.2 µM,inhibition,39%,C#Cc1cc(-c2cc(Nc3nc(N[C@@H](C)c4ccc(F)cn4)ncc3Cl)n[nH]2)ccc1C=O
"Non-receptor tyrosine-protein kinase TYK2 (TYK2, Homo sapiens, UniProt P29597)",binding,1 µM,remaining binding,111%,COc1ccc2oc(-c3ccc4nc(N)oc4c3)c/c(=N\c3ccccc3NC(=O)CCN)c2c1
"Wee1-like protein kinase (WEE1, Homo sapiens, UniProt P30291)","enzyme activity, inhibitor",0.1 µM,inhibition,7.11%,Cc1cc(O)c(-c2ccc([C@@H](C)CN(C)C)cc2)c2c1[nH]c(=O)c1sccc12
MC1R,"cAMP, agonist",,Emax,102%,CCCC[C@H](NC(C)=O)C(=O)N[C@H]1CC(=O)NCCCC[C@@H](C(=O)N2CCC[C@@H]2C(=O)N[C@@H](C(=O)N2CCC[C@@H]2C(N)=O)C(C)C)NC(=O)[C@H](Cc2c[nH]c3ccccc23)NC(=O)[C@H](CCCNC(=N)N)NC(=O)[C@@H](Cc2ccccc2)NC(=O)[C@@H]2CCCN2C1=O
TAOK1,"binding, competition with immobilised ligand",1 µM,remaining binding,63%,C[C@]1(O)CCCN(c2nc(Nc3ccc(S(=O)(=O)N[C@H]4CC[C@H](CN5CCN(c6ccc(C7CCC(=O)NC7=O)cc6F)CC5)CC4)cc3F)ncc2C(F)(F)F)C1 (some centres unmarked)
"Type-1 angiotensin II receptor (AGTR1, Homo sapiens, UniProt P30556)","ligand displacement, radioligand",10 µM,inhibition,0%,CCN1/C(=C/C(C)=O)Sc2ccc(F)cc21
MC1R,"cAMP, agonist",,Emax,100%,CCCC[C@H](NC(C)=O)C(=O)N[C@@H](C)C(=O)N[C@@H](Cc1c[nH]cn1)C(=O)N[C@@H](Cc1ccccc1)C(=O)N[C@@H](CCCNC(=N)N)C(=O)N[C@H](Cc1c[nH]c2ccccc12)C(=O)N[C@@H](CC(=O)O)C(=O)N[C@@H](CCCNC(=N)N)C(=O)N[C@@H](Cc1ccccc1)C(=O)N[C@@H](C(=O)N1CCC[C@@H]1C(N)=O)C(C)C
TAOK1,"binding, competition with immobilised ligand",1 µM,remaining binding,91%,C[C@]1(O)CCCN(c2nc(Nc3ccc(S(=O)(=O)N[C@H]4CC[C@H](CN5CCN(c6ccc(C7CCC(=O)NC7=O)cc6F)CC5)CC4)cc3Cl)ncc2C(F)(F)F)C1 (some centres unmarked)
"Adenosine receptor A3 (ADORA3, Homo sapiens, UniProt P0DMS8)","ligand displacement, radioligand",10 µM,inhibition,< 50%,NC/C(=C\F)COc1cccc(Cn2c(=S)[nH]c(=O)c3[nH]cnc32)c1
"Calcium/calmodulin-dependent protein kinase type 1B (PNCK, Homo sapiens, UniProt Q6P2M8)","binding, competition with immobilised ligand",0.5 µM,remaining binding,85%,CCCCC(=O)Nc1ccc(-c2ccc3ncn(CCC)c(=O)c3c2)cn1
"Neuropeptide Y receptor type 1 (NPY1R, Homo sapiens, UniProt P25929)",cell-free assay,10 µM,inhibition,1%,Cc1cc(F)cc2c(CCC(=O)N[C@@H]3C(=O)NC[C@H]3O)c(-c3ccc(F)cc3)[nH]c12
"Serine/threonine-protein kinase B-raf (BRAF, Homo sapiens, UniProt P15056)","enzyme activity, inhibitor, ADP detection",0.3704 µM,inhibition,84%,Cc1cc2c(C(N)=O)c(N)n(-c3c(C)ccc(O)c3C)c2nc1C
